# OX1R antag-1 = antagonists of human orexin 1 receptor; O43613; CHO/OX1R cells, Fluo-8 calcium fluorescence, orexin A; inhibition, % at 5 µM; 330,000 tested, 0.43% active;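 active means inhibition above its plate's threshold, mean inhibition of all tested compounds on the plate plus 3 SD, cut at about 37% in these data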
# Target sequence (O43613 whole entry, looked up): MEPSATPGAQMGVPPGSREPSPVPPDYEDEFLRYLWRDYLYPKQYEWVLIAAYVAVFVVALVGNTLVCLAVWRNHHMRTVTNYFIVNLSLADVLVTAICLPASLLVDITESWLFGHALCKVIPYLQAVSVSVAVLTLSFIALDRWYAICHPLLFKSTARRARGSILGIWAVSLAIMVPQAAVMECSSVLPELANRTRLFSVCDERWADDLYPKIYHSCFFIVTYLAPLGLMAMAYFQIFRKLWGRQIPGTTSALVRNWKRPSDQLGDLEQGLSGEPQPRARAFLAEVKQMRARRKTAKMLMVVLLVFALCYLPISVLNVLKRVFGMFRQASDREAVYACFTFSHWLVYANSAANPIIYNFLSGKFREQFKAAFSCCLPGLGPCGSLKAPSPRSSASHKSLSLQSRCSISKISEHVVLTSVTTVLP
# TAAR1 agonist = agonists of human TAAR1; CHO RD-HGA16 TAAR1, Fluo-8 calcium fluorescence; vehicle wells 0%, saturating PEA agonist 100%; activation, % at 3 µM; 360,000 tested, 0.99% active;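 active means activation above the mean activation of all test compounds in the run plus 3 SD, cut at about 38% in these data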
#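 Assay system – CHO-derived RD-HGA16 cells with stable Gα16 and human TAAR1 · Compound dosing – one-point dosing at 3 µM (nominal) · Incubation – 17-24 h seeding, 75 min 37 °C dye, 30 min RT · Measured by – kinetic Fluo-8 calcium fluorescence · Control set – DMSO vehicle as 0%, PEA at EC100 as 100% · Repeats – single well for each compound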
# GPR7 antagonist = blocks human GPR7 receptor signaling; P48145; GPR7-expressing cells, fluorescence antagonist assay; inhibition, % at 4.4 µM; 290,000 tested, 1.1% active; in the data active means inhibition above about 16%, passing the limit was not always enough;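 further: cells stimulated with the agonist NPW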
# OX1R antag-2 = OX1R (human) antagonism | O43613 | inhibition, % at 6.6 µM | 330,000 tested, 1.8% active | OX1R-expressing cells, FRET antagonist read-out; in the data active means inhibition mostly above about 38%, no sharp cut-off; inactive means mostly below about 40%
# TAAR1 antagonist = human TAAR1 antagonism. AID 624466. Q96RJ0. inhibition, % at 3 µM. CHO RD-HGA16 TAAR1, Fluo-8 calcium fluorescence, antagonist. 360,000 tested, 1.5% active;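 active means inhibition above a per-plate cutoff, the mean inhibition of test compounds on that plate plus 3 SD, cut at about 49% in these data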
#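 Test system: hTAAR1-expressing CHO RD-HGA16 cells, Gα16-coupled; Probe or stimulus: EC80 β-phenethylamine stimulus; Compound dosing: single nominal final test compound concentration of 3 µM; Timing: 140 s kinetic read after compound, 140 s after agonist; Signal: Fluo-8 calcium-sensitive fluorescence; Measure: % inhibition of agonist calcium response; Controls: DMSO and EC80 PEA controls.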
# CHO parental Ca = signal in parental CHO cells, OX1R antagonist counter-screen. 330,000 tested, 0.63% active. AID 463079. inhibition, % at 5.6 µM. parental CHO-K1, ATP-induced calcium, Fluo-8 fluorescence;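 active means inhibition above that plate's mean sample inhibition plus 3 SD, cut at about 26% in these data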
#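 Test system: untransfected parental CHO cell line. Compound: one dose, 5.6 µM nominal. Detection: intracellular calcium via Fluo-8 no-wash fluorescent dye. Measure: % inhibition. Benchmarks: ATP-challenged DMSO wells low, unchallenged DMSO wells high.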
# OX1R HTRF conf = confirmation of human orexin 1 receptor antagonists, HTRF format; OX1R-expressing cells, HTRF antagonist assay; 1,800 tested, 49% active; shares compounds with OX1R antag-2; inhibition, % at 6.6 µM; in the data active means inhibition above about 55%;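 further: CHO cells expressing OX1R stimulated with orexin A at about EC80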
# CHO-K1 HTRF cnt = counter-screen: parental CHO-K1 HTRF response | shares compounds with OX1R antag-2 | parental CHO-K1 cells, HTRF counterscreen | inhibition, % at 6.6 µM | 1,800 tested, 48% active; in the data active means inhibition above about 17%
# Hits are given with their value; - = inactive; . = no result shown; + = active, no number. In the library only some 4.6% were active in any assay of this set; here they are far more common.
SMILES,OX1R antag-1,TAAR1 agonist,GPR7 antagonist,OX1R antag-2,TAAR1 antagonist,CHO parental Ca,OX1R HTRF conf,CHO-K1 HTRF cnt
CC1CCN(c2ccccc2NC(=O)c2cc3ccccc3o2)CC1,-,-,-,-,-,-,.,.
CCCCOCC1CN(CCCC)S(=O)(=O)c2c(Oc3ccc(SC)c(C)c3)cccc2O1 (centres undefined),.,-,.,.,-,.,.,.
COc1ccc(C(=O)NCCNc2nc3c(C)cccc3cc2C#N)cc1OC,-,-,-,90,-,-,87,-
O=S(=O)(Cc1ccc(Cl)cc1)NCc1ccc2c(c1)OCO2,-,-,-,-,-,-,.,.
O=C(CSc1n[nH]c(-c2ccncc2)n1)Nc1ccc(Cl)cc1,-,-,-,-,-,-,.,.
C=CCn1c(=N)c(C#N)cc2c(=O)n3ccccc3nc21,-,-,-,102,-,-,55,78
c1ccc(CSc2nnc3ccc(-c4ccncc4)nn23)cc1,-,-,-,-,-,-,.,.
O=C(Nc1cc(Cl)ccc1-n1cncn1)c1cc(S(=O)(=O)N2CCOCC2)ccc1F,-,-,-,-,-,-,.,.
CC(=O)NCCNC(=O)c1ccc2c(c1)S(=O)(=O)c1ccccc1C2=O,-,-,-,86,-,-,-,85
COc1ccccc1N(C)S(=O)(=O)c1ccc(Cl)c(C(=O)NNC(=O)c2ccccc2O)c1,-,-,-,-,-,-,.,.
COc1ccccc1CNC(=O)CSCc1cnn(-c2ccccc2)c1-n1cccc1,-,-,-,-,-,-,.,.
O=C1C(Cl)=C(NCCCO)C(=O)c2ccccc21,-,-,-,+,-,-,67,104
COc1ccccc1CNC(=O)CCS(=O)(=O)c1ccc2c(c1)CCCN2C(C)=O,-,-,-,-,-,-,.,.
CCOC(=O)c1csc(NC(=O)c2ccc(C#N)cc2)n1,-,-,-,-,-,-,.,.
COC(=O)C1=C(C)N(C)C(=NCC2CC2)NC1c1cccc(F)c1 (centres undefined),.,-,.,.,-,.,.,.
O=[N+]([O-])c1cccc(/C=N/n2cnnc2)c1,-,-,-,77,-,-,-,31
CCCCNC(=O)C(NC(=O)c1cccc(C(F)(F)F)c1)C(=O)c1ccccc1 (centres undefined),.,-,.,.,-,.,.,.
COc1ccc2nc3oc(C(=O)N4CCC(C(N)=O)CC4)cc3cc2c1,-,-,-,154,-,-,-,38
COc1ccccc1-c1c(C)nn2c(N3CCN(c4ccccc4OC)CC3)cc(C)nc12,-,-,-,-,-,-,.,.
O=C(O)c1cccc(NS(=O)(=O)c2ccc(C3CCCCC3)cc2)c1,-,.,-,-,.,-,.,.
CSc1nnc2c(n1)OC(C)=Nc1ccccc1-2,-,-,-,79.0,-,-,60.4,100.8
COc1ccc2cc(CN(CC3CCCO3)C(=S)NCc3ccco3)c(=O)[nH]c2c1 (centres undefined),-,-,-,-,-,-,.,.
Cc1ccc(C(=O)N/C(=C/c2ccc(-c3cccc([N+](=O)[O-])c3)o2)C(=O)NC(C)(C)C)cc1,-,-,-,85,-,-,69,-
NC(=O)c1ccccc1OCc1cccc2ccccc12,-,-,-,-,-,-,.,.
CCOC(=O)c1cnc(Nc2nc3ccccc3o2)nc1CSC(=S)N(CC)CC,-,-,-,-,-,-,.,.
CCOC(=O)CN1CCCc2nc(C)c(C)cc21,.,-,.,.,-,.,.,.
CCCCCc1c(-c2cccc(F)c2)ncn1CCc1ccccc1OC,.,-,.,.,-,.,.,.
C=CCn1c(=O)c(C#N)cc2c(=O)n3ccccc3nc21,-,-,-,137,-,-,-,34
C[C@H](NC(=O)c1nc[nH]c1C(=O)OCc1ccccc1)c1ccccc1,-,-,.,-,-,-,.,.

# Compound activity: PubChem BioAssay, The Scripps Research Institute Molecular Screening Center
